The source made the active and inactive calls.
How the values were obtained:
Type in all cases: functional
[1] = system: Yersinia pseudotuberculosis; test: Antibacterial activity against Yersinia pseudotuberculosis ATCC 911 after 18 to 24 hr by double microdilution method
Summary of the method: (§1)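 Compounds dissolved in […] as 20.000 μg/mL stock solutions. Tested quantitatively by double microdilution in Mueller–Hinton broth at pH 7.3, with plates incubated 18–24 h at 35 °C. Read-out is the minimal inhibition concentration (MIC) in μg/mL.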

Pseudomonas aeruginosa = test: Antibacterial activity against Pseudomonas aeruginosa ATCC 43288 after 18 to 24 hr by double microdilution method
Summary of the method: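 Double microdilution in Mueller–Hinton broth, pH 7.3; plates incubated 18–24 h at 35 °C; MIC (μg/mL) determined. Compounds dissolved in hexane as 20.000 μg/mL stock.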

Bacillus cereus = test: Antibacterial activity against Bacillus cereus 702 Roma after 18 to 24 hr by double microdilution method; summary of the method: as §1
Enterococcus faecalis = test: Antibacterial activity against Enterococcus faecalis ATCC 29212 after 18 to 24 hr by double microdilution method; summary of the method: as §1
Staphylococcus aureus = test: Antibacterial activity against Staphylococcus aureus ATCC 25923 after 18 to 24 hr by double microdilution method; summary of the method: as §1
[2] = system: Mycolicibacterium smegmatis; test: Antibacterial activity against Mycobacterium smegmatis ATCC 607 after 48 to 72 hr by double microdilution method
Summary of the method: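 Compounds dissolved in hexane as 20.000 μg/mL stock solutions. MIC (μg/mL) determined quantitatively by double microdilution, using Brain Heart Infusion broth as the growth medium for M. smegmatis.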

Measured: MIC

CCOC(=O)CNc1ccc(N2CCOCC2)nc1
not listed: [2]
inactive: all other assays above

O=C(CNc1ccc(N2CCOCC2)nc1)N/N=c1\sc(-c2ccc(Cl)cc2)cn1-c1ccccc1
inactive: all assays above

O=C(CNc1ccc(N2CCOCC2)nc1)NNC(=S)Nc1ccccc1
not listed: [2]
inactive: all other assays above

O=C(CNc1ccc(N2CCOCC2)nc1)N/N=C1\SCC(=O)N1c1ccccc1
inactive: all assays above

O=C(CNc1ccc(N2CCOCC2)nc1)N/N=C/C=C/c1ccccc1
inactive: all assays above

NNC(=O)CNc1ccc(N2CCOCC2)nc1
not listed: [2]
inactive: all other assays above

O=C(CNc1ccc(N2CCOCC2)nc1)N/N=C/c1ccc(Br)cc1
not listed: [2]
inactive: all other assays above

Sc1nnc(CNc2ccc(N3CCOCC3)nc2)n1-c1ccccc1
not listed: [2]
inactive: all other assays above

Sc1nnc(CNc2ccc(N3CCOCC3)nc2)o1
inactive: all assays above

Source: ChEMBL document CHEMBL3045103, “Antimicrobial and antiurease activities of newly synthesized morpholine derivatives containing an azole nucleus” (Med Chem Res, 2013)
